From ChEMBL document CHEMBL2203229, “Structure Activity Relationship Study of the Cleistriosides and Cleistetrosides for Antibacterial/Anticancer Activity” (ACS Med Chem Lett, 2012)
Converted amounts (≈) assume the structure as drawn.

Columns and labels:
[1] = test system: Escherichia coli; assay: Antibacterial activity against Escherichia coli K-12 MG1655 assessed as growth inhibition after 16 hrs by broth dilution method; assay type: functional; conditions: K-12 substr. MG1655, 16 h
Summary of the method: (§1)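 Strains grown overnight in LB, diluted 10-fold, shaken at 37 °C for 45 min–1 h (~10⁸ CFU/mL), then diluted ~1000-fold to ~10⁵ CFU/mL. Broth dilution in LB: 20 mM DMSO stocks, 1:2 serial dilutions giving seven concentrations, inoculum added 1:1. OD600 read with shaking.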

[2] = test system: NCI-H460; assay: Growth inhibition of human NCI-H460 cells after 48 hrs by sulforhodamine B assay; assay type: functional; conditions: NCI-H460, 48 h
Summary of the method: (§2)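 Cells in RPMI 1640 with 5% FBS, plated at 5,000–40,000/well and grown 24 h. Time-zero plates fixed with TCA. Five drug concentrations, 48 h at 37 °C, 5% CO₂. Fixation with TCA (10% final for adherent lines; 16% final for suspension lines), staining with 0.4% SRB, reading at 515 nm. GI50 is the concentration giving a 50% reduction in net protein increase relative to time zero.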

[3] = test system: MDA-MB-435; assay: Growth inhibition of human MDA-MB-435 cells after 48 hrs by sulforhodamine B assay; assay type: functional; conditions: MDA-MB-435, 48 h; summary of the method: as §2
[4] = test system: BT-549; assay: Growth inhibition of human BT549 cells after 48 hrs by sulforhodamine B assay; assay type: functional; conditions: BT-549, 48 h; summary of the method: as §2
[5] = test system: MCF7; assay: Growth inhibition of human MCF7 cells after 48 hrs by sulforhodamine B assay; assay type: functional; conditions: MCF7, 48 h; summary of the method: as §2
[6] = test system: A498; assay: Growth inhibition of human A498 cells after 48 hrs by sulforhodamine B assay; assay type: functional; conditions: A498, 48 h; summary of the method: as §2
[7] = test system: NCI-H460; assay: Cytotoxicity against human NCI-H460 cells assessed as inhibition of cell viability by MTT assay; assay type: functional, cell-based
Summary of the method: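 NCI-H460 cells in RPMI 1640 with 10% FBS and 2 mM glutamine at 37 °C, 5% CO₂. Seeded at 10,000 cells/well for 12 h, then dosed in 1% FBS medium (DMSO below 0.1% final). MTT (10 µL of 5 mg/mL) for 4 h, formazan dissolved in DMSO for 45 min, absorbance at 562 nm. Triplicate wells, at least three runs (N = 9).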

[8] = test system: SF-539; assay: Growth inhibition of human SF539 cells after 48 hrs by sulforhodamine B assay; assay type: functional; conditions: SF-539, 48 h; summary of the method: as §2
[9] = test system: Escherichia coli; assay: Antibacterial activity against Escherichia coli K-12 BAS901 harboring genetically modified imp-4213, zab4292::Tn5 assessed as growth inhibition after 16 hrs by broth dilution method; assay type: functional; conditions: K-12 BAS901, 16 h
Summary of the method: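 Kanamycin-resistant strain grown overnight in LB with kanamycin 50 µg/mL, diluted 10-fold, then shaken at 37 °C for 45 min–1 h (~10⁸ CFU/mL). Diluted ~1000-fold to 10⁵ CFU/mL in LB. DMSO stocks (20 mM) prepared as 4X working solutions in LB. Seven 1:2 serial dilutions mixed with equal-volume inoculum. OD600 read with shaking.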

[10] = test system: SNB-75; assay: Growth inhibition of human SNB75 cells after 48 hrs by sulforhodamine B assay; assay type: functional; conditions: SNB-75, 48 h; summary of the method: as §2
[11] = test system: CAKI-1; assay: Growth inhibition of human CAKI-1 cells after 48 hrs by sulforhodamine B assay; assay type: functional; conditions: CAKI-1, 48 h; summary of the method: as §2
[12] = test system: HT-29; assay: Growth inhibition of human HT-29 cells after 48 hrs by sulforhodamine B assay; assay type: functional; conditions: HT-29, 48 h; summary of the method: as §2
[13] = test system: HCT-15; assay: Growth inhibition of human HCT15 cells after 48 hrs by sulforhodamine B assay; assay type: functional; conditions: HCT-15, 48 h; summary of the method: as §2
[14] = Growth inhibition of human NCI-ADR-RES cells after 48 hrs by sulforhodamine B assay; assay type: functional; summary of the method: as §2
[15] = test system: DU-145; assay: Growth inhibition of human DU145 cells after 48 hrs by sulforhodamine B assay; assay type: functional; conditions: DU-145, 48 h; summary of the method: as §2
[16] = test system: SR; assay: Growth inhibition of human SR cells after 48 hrs by sulforhodamine B assay; assay type: functional; summary of the method: as §2
[17] = Antibacterial activity against Bacillus subtilis JH642 containing trpC2 pheA1 assessed as growth inhibition after 16 hrs by broth dilution method; assay type: functional, Bacillus subtilis subsp. subtilis str. JH642; summary of the method: as §1
[18] = test system: A549; assay: Growth inhibition of human A549 cells after 48 hrs by sulforhodamine B assay; assay type: functional; conditions: A549, 48 h; summary of the method: as §2
[19] = test system: SK-MEL-5; assay: Growth inhibition of human SK-MEL-5 cells after 48 hrs by sulforhodamine B assay; assay type: functional; conditions: SK-MEL-5, 48 h; summary of the method: as §2
[20] = test system: PC-3; assay: Growth inhibition of human PC3 cells after 48 hrs by sulforhodamine B assay; assay type: functional; conditions: PC-3, 48 h; summary of the method: as §2
[21] = test system: OVCAR-3; assay: Growth inhibition of human OVCAR3 cells after 48 hrs by sulforhodamine B assay; assay type: functional; conditions: OVCAR-3, 48 h; summary of the method: as §2
[22] = test system: RPMI-8226; assay: Growth inhibition of human RPMI8226 cells after 48 hrs by sulforhodamine B assay; assay type: functional; conditions: RPMI-8226, 48 h; summary of the method: as §2

Row | SMILES | MIC [1] | GI50 [2] | GI50 [3] | GI50 [4] | GI50 [5] | GI50 [6] | IC50 [7] | GI50 [8] | MIC [9] | GI50 [10] | GI50 [11] | GI50 [12] | GI50 [13] | GI50 [14] | GI50 [15] | GI50 [16] | MIC [17] | GI50 [18] | GI50 [19] | GI50 [20] | also measured
1 | CCCCCCCCCCCCO[C@@H]1O[C@@H](C)[C@H](O[C@@H]2O[C@@H](C)[C@H](OC(C)=O)[C@@H](O[C@@H]3O[C@@H](C)[C@H](O)[C@@H](OC(C)=O)[C@H]3OC(C)=O)[C@H]2O)[C@@H](O)[C@H]1O | > 64 µM | 1.54 µM | 1.49 µM | 4.54 µM | 1.62 µM | 5.13 µM | 12.5 µM | 3.1 µM | 32 µM (≈ 24 µg/mL) | 0.9 µM | 6.57 µM | 1.21 µM | 7.38 µM | 7.92 µM | 2.48 µM | 1.2 µM | 8 µM (≈ 6.01 µg/mL) | 2.08 µM | 1.23 µM | 0.89 µM | GI50 [21]: 1.49 µM; GI50 [22]: 1 µM
2 | CCCCCCCCCCCCO[C@@H]1O[C@@H](C)[C@H](O[C@@H]2O[C@@H](C)[C@H](OC(C)=O)[C@@H](O[C@@H]3O[C@@H](C)[C@H](OC(C)=O)[C@@H](O[C@@H]4O[C@@H](C)[C@H](O)[C@@H](O)[C@H]4OC(C)=O)[C@H]3OC(C)=O)[C@H]2O)[C@@H](O)[C@H]1O | > 64 µM | 8.43 µM | 7.25 µM | 8.39 µM | 5.29 µM | 5.64 µM | 12.8 µM | 7.17 µM | > 64 µM | 2.18 µM | 9.24 µM | 8.13 µM | 8.33 µM | 8.9 µM | 7.47 µM | 3.83 µM | 8 µM (≈ 7.51 µg/mL) | 8.18 µM | 6.27 µM | 6.55 µM | GI50 [21]: 6.07 µM; GI50 [22]: 2.84 µM
3 | CCCCCCCCCCCCO[C@@H]1O[C@@H](C)[C@H](O[C@@H]2O[C@@H](C)[C@H](OC(C)=O)[C@@H](O[C@@H]3O[C@@H](C)[C@H](O)[C@@H](O[C@@H]4O[C@@H](C)[C@H](OC(C)=O)[C@@H](OC(C)=O)[C@H]4OC(C)=O)[C@H]3OC(C)=O)[C@H]2O)[C@@H](O)[C@H]1O | > 64 µM | 0.96 µM | 0.84 µM | 0.88 µM | 0.94 µM | 0.02 µM | 9.8 µM | 0.91 µM | > 64 µM | 0.62 µM | 0.6 µM | 0.91 µM | 1.52 µM | 2.24 µM | 0.79 µM | 0.85 µM | > 64 µM | 0.97 µM | 0.82 µM | 0.75 µM | GI50 [21]: 0.8 µM; GI50 [22]: 0.92 µM
4 | CCCCCCCCCCCCO[C@@H]1O[C@@H](C)[C@H](O[C@@H]2O[C@@H](C)[C@H](OC(C)=O)[C@@H](O[C@@H]3O[C@@H](C)[C@H](OC(C)=O)[C@@H](O)[C@H]3OC(C)=O)[C@H]2O)[C@@H](O)[C@H]1O | > 64 µM | 6.32 µM | 7.68 µM | 7.9 µM | 4.84 µM | 6.73 µM | 90.9 µM | 7.11 µM | > 64 µM | 3.42 µM | 8.78 µM | 4.35 µM | 8.39 µM | 9.29 µM | 7.94 µM | 3.2 µM | 32 µM (≈ 24 µg/mL) | 6.69 µM | 6.21 µM | 2.37 µM | GI50 [21]: 5.91 µM; GI50 [22]: 4.12 µM
